Screening data deposited in PubChem BioAssay by The Scripps Research Institute Molecular Screening Center.
UHRF1 MBD2 ctr: blocks human UHRF1 binding to methylated DNA | actives 0.75% (n = 370,000) | AID 687016 | UHRF1 binding to methylated oligo, TR-FRET | Q96T88 | inhibition, % at 4.4 µM; in the data active = inhibition above about 21%;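 note: UHRF1 SRA domain binding a hemimethylated CpG hairpin DNA probe; 0% = median of test compound wells and 100% = reference inhibitor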
TDP2 absorb: blocks human TDP2 phosphodiesterase activity; O95551; recombinant TDP2, T5PNP hydrolysis, p-nitrophenol absorbance 415 nm; inhibition, % at 12.8 µM; actives 0.34% (n = 370,000); AID 720702;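 active = inhibition above the mean of all tested compounds plus 3 SD, set per campaign, cut at about 25% in these data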;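 note: 0% = DMSO with enzyme and 100% = buffer with substrate but no TDP2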
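Assay system: Recombinant human TDP2 | Quantity: 120 nM TDP2 per well | Incubation: 2 h at 37 °C | Signal: Epi absorbance | Evaluation: Percent inhibition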
MBD2 DNA inh: inhibitors of human MBD2 binding to methylated oligonucleotide; actives 0.31% (n = 370,000); Q9UBB5; AID 686964; inhibition, % at 4.4 µM; TR-FRET; in the data active = inhibition above about 13%
LEDGF integ inh: blocks HIV-1 LEDGF/p75-dependent DNA integration; actives 0.64% (n = 370,000); TR-FRET IN-LEDGF/p75 DNA integration, Eu/Cy5; inhibition, % at 3.7 µM;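 active = inhibition above the screen-wide mean plus 3 SD, cut at about 13% in these data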;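 note: signal is the Cy5 over europium emission ratio at 671 and 618 nm; 0% = plate median of compound wells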
Rin1-Abl PPI inh: human Rin1-Abl interaction inhibition | actives 0.4% (n = 360,000) | inhibition, % at 7.35 µM | TR-FRET Rin1/Abl binding, biochemical | P00519+Q13671; in the data active = inhibition above about 5%, passing the limit was not always enough
* marks the source's active call; other numbers are inactive results; . = no result shown. Hits are enriched below; roughly 1.9% of the tested compounds scored in any of these assays.

SMILES	UHRF1 MBD2 ctr	TDP2 absorb	MBD2 DNA inh	LEDGF integ inh	Rin1-Abl PPI inh
CC(C)c1csc(CN2CCC(CO)(Cc3cccc(F)c3)CC2)n1	58.8*	-6.6	6.1	-4.2	3.6
COc1ccc(/C=C/C(=O)NCC(=O)N2CCC(N(C)CCN3CCOCC3)CC2)cc1OC	22.1*	-5.4	2.8	-1.0	1.5
Fc1ccc(C2=Nn3c(nnc3C3CCCCC3)SC2)cc1	2.4	3.8	4.3	-0.5	.
Cc1ccc(CN(Cc2ccco2)C(=S)NCC(=O)O)cc1	22.2*	-11.5	6.4	0.3	-3.6
O=[N+]([O-])c1cncc2[nH]cnc12	-3.1	0.1	1.3	-3.0	.
O=C(C[C@@H]1C/C=C\CC[C@H](Cc2ccc(F)cc2)C(=O)OC[C@@H](Cc2ccccc2)NC1=O)NCCO	21.4*	5.0	8.0	1.2	2.5
CCc1cccc(NC(=O)Cn2c(=O)oc3cc(S(=O)(=O)N4CCOCC4)ccc32)c1	-0.4	7.0	3.7	-0.2	6.2
OC1CCN(Cc2nc(Cc3ccccc3Cl)no2)CC1	10.7	3.3	5.9	-0.5	3.2
Cc1cc(C)c2c(N)c(C(=O)c3ccccc3)oc2n1	1.4	5.5	-1.1	-1.0	3.0
COc1cc(NC(=O)c2ccccc2)c(C)cc1NC(=O)CSc1nnc(-c2cnccn2)n1-c1ccc(C)cc1	1.1	1.6	7.3	-0.4	.
O=C(NCc1ccccn1)Nc1ccc(Cl)c(Cl)c1	-1.5	0.1	4.4	-0.3	3.0
CC(=O)c1sc(NC(=O)CCNC(=O)c2ccco2)nc1-c1ccccc1	1.8	-12.8	-1.3	-3.2	-2.9
COc1cccc(/C=N/NC(=O)NC23CC4CC(CC(C4)C2)C3)c1O	.	.	.	.	8.1*
CCCCn1c(NC(C)CC)nc2c1c(=O)[nH]c(=O)n2C (configuration not stated)	98.5*	-4.5	-1.8	-1.5	-5.0
COc1cccc(OC)c1C(=O)N1CCNCC1	-0.5	-2.0	6.2	3.0	0.5
CCC[C@H]1[C@@H](OC(=O)NCc2ccco2)CC[C@@]23CCCN2C(=O)CCC[C@@H]13	0.4	10.1	-7.7	3.2	.
Cc1ccccc1N1CCN(C2CCCN(C(=O)CCN3CCCCC3=O)C2)CC1 (configuration not stated)	24.4*	-4.1	1.4	4.3	-1.9
Cc1cc(C)c(S(=O)(=O)/N=C2/C=C(Sc3ncn[nH]3)C(=O)c3ccccc32)cc1C	6.6	66.5*	-7.1	42.0*	6.1
COC(=O)NCC(c1ccco1)N1CCN(c2ccccc2)CC1 (configuration not stated)	0.7	0.0	-0.8	-3.0	-0.2
NC(=O)c1ncn([C@@H]2O[C@H](CNCc3cccc4c3sc3ccccc34)[C@@H](O)[C@H]2O)n1	21.5*	-3.9	8.6	-2.2	-3.5
O=C(CNS(=O)(=O)c1ccccc1)N1CCCC1	21.3*	5.0	12.9	6.8	2.6
COc1ccccc1C(=O)Nc1ccc(S(=O)(=O)Nc2nccs2)cc1	-1.4	-6.7	3.4	-3.7	2.7
O=C(CCS(=O)(=O)Cc1ccccc1)Nc1nc2c(s1)CCCC2	1.3	-1.0	0.7	33.0*	1.5
Cc1ccc(SCCC(=O)N(C)CC(=O)Nc2c(C)cccc2C)cc1	-2.0	2.4	-0.2	-0.2	0.8
COc1ccc(CN2C(=O)[C@]3(NCCc4c3[nH]c3ccc(OC)cc43)c3cc(Br)ccc32)cc1	1.3	-2.7	-3.7	-1.3	.
SMILES	UHRF1 MBD2 ctr	TDP2 absorb	MBD2 DNA inh	LEDGF integ inh	Rin1-Abl PPI inh
COc1ccc(-c2cc(C(=O)Nc3ccc(S(=O)(=O)Nc4onc(C)c4C)cc3)c3ccccc3n2)cc1	2.6	4.8	2.7	60.2*	-2.8
COc1ccc(-c2cc(C(=O)Nc3c(F)cc(F)cc3Br)no2)cc1	-2.6	-2.7	-5.2	-0.6	2.2
CC(C)CNC(=O)OCc1cn(Cc2ccccc2F)nn1	2.0	-1.2	7.5	-1.4	.
O=C(N=Nc1c(O)n(Cc2ccccc2)c2ccccc12)c1cc2ccccc2cc1O	-0.5	9.1	0.4	0.4	1.6
O=C(OCC(=O)N1CCN(C(=O)c2ccco2)CC1)c1cccc(S(=O)(=O)N2CCc3ccccc32)c1	20.8*	-3.0	-2.0	0.0	1.0
CC(=O)Nc1ccc(C(=O)NCCc2ccccc2)cc1	21.1*	15.2	3.3	0.6	-0.6
CCOC(=O)N1CCN(C(=O)CSCc2ccc(C)cc2)CC1	-3.5	0.3	5.9	-7.0	6.1*
CCN(CCNCC(O)COCc1ccc(Cl)cc1)c1cccc(C)c1 (configuration not stated)	28.6*	1.0	-3.6	2.2	-2.6
COc1ccccc1NC(=O)CN1CCN(C(=O)c2ccco2)CC1	26.6*	-6.0	0.2	0.7	2.1
CCCCCCCNC(=O)C1(CC2CC(c3ccc(Cl)cc3)=NO2)CCN(C(=O)C2(C)CC2)CC1 (configuration not stated)	.	.	.	.	0.6
COCc1cc(C)nc(OCC(=O)N/N=C/c2ccc(OC)c(O)c2)c1C#N	36.3*	3.9	-1.8	-1.6	-3.0
Cc1nc2cc(NC(=O)N3CCN(c4ccccn4)CC3)ccc2o1	-6.5	1.3	0.1	1.4	3.4
O=C(COC(=O)c1ccc(O)cc1)NCCCc1ccccc1	-3.1	15.6	-0.4	-0.1	-0.8
O=C(COC(=O)c1cc(F)cc(F)c1)NCCCc1ccccc1	85.2*	16.4	6.9	0.7	2.7
CN(CC#CC1(O)c2ccccc2-c2ccccc21)Cc1ccccc1	22.8*	6.9	10.1	2.5	-0.7
CC(C)(C)OC(=O)C[C@@H]1C/C=C\C[C@@H](CC(=O)NCCO)C(=O)NCCOC1=O	1.6	9.7	-1.2	17.8*	-0.1
CC(C)C[C@H](NC(=O)C1CC1)C(=O)N1CCC[C@H]1C(=O)NCc1ccccc1	-0.7	4.7	0.9	0.3	.
COc1cc(-c2nnc(NC(=O)c3ccc(S(=O)(=O)N4CCOCC4)cc3)o2)cc(OC)c1OC	82.5*	4.5	-3.4	-1.9	.
CCOC(=O)/C=C(\C)Sc1cc(O)c2ccccc2c1O	6.7	58.5*	-3.5	28.9*	6.0
CCCCN(C(=O)c1cccc(-c2ccc(OC(C)=O)cc2)c1)c1c(N)n(CCC)c(=O)[nH]c1=O	73.1*	0.1	-1.6	4.4	2.8
COc1ccccc1N1CCN(C(=O)C2CCCN(S(=O)(=O)c3ccc4c(c3)oc(=O)n4C)C2)CC1 (configuration not stated)	24.4*	-3.0	7.2	-3.4	2.5
CC1CCN(C(=S)c2ccc3c(c2)OCO3)CC1	60.8*	-9.3	0.4	2.4	-3.2
CNC(=O)CN(c1cc(C)ccc1OC)S(=O)(=O)c1ccc(C)cc1	41.5*	8.9	6.2	2.1	3.1
c1cc(-c2ccc3nncn3c2)ccc1CN1CCOCC1	-0.8	2.2	1.6	-0.3	3.2
